# Screening data deposited in PubChem BioAssay by The Scripps Research Institute Molecular Screening Center.
# Rows were chosen to be rich in hits. Some 1.2% of all compounds tested hit in one or more screens of this group.
# ASAP1 inh: blocks human ASAP1-stimulated Arf1 GTP hydrolysis | Q9ULH1 | GDP FP detection | inhibition, % at 16.5 µM | 0.19% of 360,000 active | AID 624377; in the data active = inhibition above about 25%;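 also: 0% = vehicle with enzyme and substrate and 100% = no enzyme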
# Rin1-Abl PPI inh: blocks binding of human Rin1 to Abl | P00519+Q13671 | TR-FRET Rin1/Abl binding, biochemical | inhibition, % at 7.35 µM | 0.4% of 360,000 active | AID 588664; in the data active = inhibition above about 5%, passing the limit was not always enough
# ARFGAP1 inh: inhibitors of rat ARFGAP1. Arfgap1-stimulated ARF1 GTP hydrolysis, GDP FP detection. 0.26% of 360,000 active. inhibition, % at 16.5 µM. Q62848;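 active = inhibition above a per-plate limit, mean inhibition of low control wells plus 3 SD, cut at about 25% in these data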;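 also: 0% = DMSO wells with enzyme and 100% = wells lacking Arfgap1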
#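 System: truncated rat Arfgap1 GAP domain / Benchmarks: high control wells lacking Arfgap1, low control full reaction with DMSO / Times: compound-enzyme preincubation 20 min, reaction 120 min, detection 60 min, 25 °C / Repeats: one replicate per compound / Also added: human ARF1(Δ1-17)-GTP substrate / Measured by: Tracer-displacement fluorescence polarization with EDTA stop, 620/688 nm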
# GalR3 antagonist: antagonists of human GalR3. O60755. HEK293 GalR3-CNG cAMP membrane potential fluorescence; galR3 body fused to GalR1 C-terminus. inhibition, % at 3 µM. 0.44% of 360,000 active. AID 651719;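 active = inhibition above the screen-wide average plus 3 SD, cut at about 13% in these data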;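 also: forskolin and galanin both at EC90 stimulate the cells; cAMP rise reported by CNG channel membrane potential dye signal; 0% = forskolin plus galanin with DMSO and 100% = forskolin alone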
# ASAP1 inh confirm: confirmation of human ASAP1 inhibitors; AID 624431; 37% of 620 active; inhibition, % at 16.5 µM; ASAP1-stimulated Arf1 GTPase, GDP fluorescence polarization; shares compounds with ASAP1 inh;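 active = mean inhibition over triplicates exceeds the hit threshold derived for the earlier primary screening run, cut at about 25% in these data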
# The depositor's hits bear a star; x = no result given.
SMILES,ASAP1 inh,Rin1-Abl PPI inh,ARFGAP1 inh,GalR3 antagonist,ASAP1 inh confirm
Cc1cccc(/N=C/c2sc3ccccc3c2O)n1,28*,-4,21,3,16
Cc1cccc(Cn2c(N3CCc4ccccc4C3)nc3c2c(=O)[nH]c(=O)n3C)c1,10,-2,-7,0,x
Oc1ccc(Cl)cc1-c1cc(-c2cccc(Br)c2)n[nH]1,28*,0,20,-6,27*
Cc1ccc(NC(=O)CCCCCNS(=O)(=O)c2ccc(C)cc2)cc1,3,-1,9,-1,x
COc1ccc(Cl)cc1NC(=O)c1[nH]c(C)c(C(C)=O)c1C,3,-8,-9,8,x
Nc1c(S(=O)(=O)c2cccs2)c2nc3ccccc3nc2n1Cc1ccccc1,26*,-3,16,-7,8
C=CCN1[C@H](C)[C@H](c2ccccc2)Oc2cc(Br)ccc2S1(=O)=O,-3,x,8,-7,x
C=CCN=C1NC(c2ccc(C(F)(F)F)cc2)C(C(=O)OC)=C(C)N1C (stereo not given),-13,x,-8,-5,x
COc1ccc(C(=O)N2CCC[C@@H]2C(=O)N2CCC[C@@H]2C(=O)NCc2ccccc2)cc1F,-13,x,-10,-2,x
Cc1[nH]c2ccccc2c1CC(=O)Nc1ccc(Nc2cccnc2)c(-c2ccc(Cl)c(Cl)c2)c1,11,x,18,-7,x
Cc1ccc(NC(=O)c2ccc(NCc3ccco3)c([N+](=O)[O-])c2)cc1Cl,26*,1,11,0,29*
Nc1c(C(=O)NCc2ccc3c(c2)OCO3)c2nc3ccccc3nc2n1CCCN1CCOCC1,34*,-4,17,-5,10
CC(C)(C)C(=O)c1c(N)[nH]c(C(=O)c2ccccc2)c1-c1ccc([N+](=O)[O-])cc1,-13,x,1,1,x
Cc1cccc(Nc2nnc(SCC(=O)Nc3cccnc3Cl)s2)c1,30*,-2,4,-11,3
Cc1cc(CNC(=O)Cc2ccccc2)c2ccccc2n1,5,4,0,1,x
COc1ccc(N/N=C(\C#N)C(=N)SCc2ccccc2)cc1,26*,3,5,-5,1
COc1cc2sc3ccc(C#Cc4ccccn4)cc3c(=O)c2cc1OC,31*,0,12,-6,28*
COc1ccc(CN2C[C@@H](CO)O[C@@H](n3cnc4c(NC5CC5)ncnc43)C2)cc1,-12,6,11,-1,x
Cc1nnc(Sc2cc(NCCO)c([N+](=O)[O-])c3nonc23)s1,-10,-5,5,7,x
C[C@@H]1CN(c2ccc(N3CCN(C(=O)OC(C)(C)C)C[C@@H]3C)cc2C#N)C[C@H](C)O1,-2,x,4,5,x
CC(C)c1ccc(OCC(=O)Nc2ccc(S(=O)(=O)Nc3ccccn3)cc2)cc1,25*,1,4,-7,-4
CC(C)NC(=O)c1ccc2c3n(nc2c1)-c1ccc(Cl)cc1CO3,31*,-2,3,-10,7
Cc1ccc(NC(=O)c2ccc(NCC3CCCO3)c([N+](=O)[O-])c2)cc1Cl (stereo not given),34*,1,14,2,95*
C[C@@H]1ON(C)[C@H]2C[C@H]3c4cc(N5CCN(C)CC5)ccc4CCN3C[C@@H]12,11,x,5,-5,x
CC(C)c1nc2oc3c(NCC4CCCO4)ncnc3c2c2c1COC(C)(C)C2 (stereo not given),6,0,11,-5,x
SMILES,ASAP1 inh,Rin1-Abl PPI inh,ARFGAP1 inh,GalR3 antagonist,ASAP1 inh confirm
COc1cc(CN2CCN(c3cccc(C)c3C)CC2)cc(Br)c1O,-11,-5,1,-6,x
Cc1occc1-c1n[nH]c(=S)n1-c1ccccc1,4,-7,9,-3,x
COc1ccc(CCn2c(C)c(C(C)=O)c3cc(OC(=O)c4ccco4)ccc32)cc1OC,25*,-2,-8,3,6
O=C(CN(C(=O)c1csnn1)c1cccc(F)c1)NCc1ccc2c(c1)OCO2,0,-2,-2,-5,x
CC1(C)C=C2C(=NN(c3ccccc3)C(N)=C2C#N)CO1,26*,-3,9,-10,8
COC(=O)C1=C(C)N(Cc2cccc(C(F)(F)F)c2)C(=NCc2ccc(OC)cc2)NC1c1ccc(F)cc1 (stereo not given),5,x,1,-2,x
CC(=O)OCC1OC(n2ccc(=O)[nH]c2=O)C(O)C1O (stereo not given),13,1,15,-4,x
Cc1ccc(NC2=C(N3CCCCC3)C(=O)c3ccccc3C2=O)cc1,28*,0,15,-3,16
CCn1c2c(n(C(C)=O)c1=O)C[C@@H](c1ccccc1)[C@@H](C)[C@@H](C(=O)N1CCCC1)C2,-3,x,5,-5,x
CC1CCCN(S(=O)(=O)c2ccc(C(=O)Nc3nnc(C4=COCCO4)o3)cc2)C1 (stereo not given),1,-5,4,-5,x
N/C(=N\OC(=O)c1cccc2ccccc12)c1cccc([N+](=O)[O-])c1,28*,-1,18,-1,57*
CCCCN(CC)CCCNC(=O)c1cc2c(=O)[nH]c3ccccc3c2s1,1,-3,11,-11,x
COc1ccc(C(=O)Nc2cccc(-c3cc4ccccc4oc3=O)c2)cc1[N+](=O)[O-],27*,-2,24,-2,72*
NC(=O)CN1C(=O)NC2(CCCc3ccccc32)C1=O (stereo not given),25*,2,2,-3,5
O=C(O)CCCN1C(=O)/C(=C\C(Cl)=C\c2ccccc2)SC1=S,33*,1,0,-7,61*
CC1CCCC(C)N1C(=O)COC(=O)CCC(=O)c1ccc(F)cc1 (stereo not given),29*,3,-4,-5,2
O=C1C(Nc2ccccc2)=C(N2CCCCC2)C(=O)c2ccccc21,30*,-1,10,-3,17
COc1ccc(/C=N/NC(=O)c2cc3c(ccc4ccccc43)o2)c(OC)c1,34*,0,8,-2,16
OCCC(N1CCOCC1)C(O)(c1ccccc1)c1ccccc1 (stereo not given),3,x,-9,-8,x
CC(=O)Nc1cc(-c2ccc(N3CCN(C)CC3)cc2)cn2c(-c3ccc(F)c(Cl)c3)cnc12,0,-4,14,2,x
Nc1ccc(O)c2c(=O)cc(-c3ccccc3Cl)oc12,28*,-3,0,-7,13
CCOC(=O)[C@]12CCCC=C1N(CCC1=CCCCC1)C(=O)[C@H](CC(=O)NCc1ccccc1)C2,9,x,2,-5,x
O=C(Nc1ccc(NC(=S)NC(=O)c2ccco2)cc1)c1ccc(Br)cc1,58*,-1,10,-3,161*
Nc1n[nH]c(N)c1N=Nc1ccc(Cl)cc1Cl,29*,4,6,-6,16
COc1ccc2cc(C(=O)Nc3ccc(Cl)cc3)sc(=O)c2c1OC,56*,0,13,4,56*
CC(C)n1c(NCc2cc(Cl)ccc2O)nc2ccccc21,26*,3,6,x,14
COC(=O)[C@]12CCCCC=C1N(CCc1ccc(OC)c(OC)c1)C(=O)[C@H](CC(=O)NCCc1ccccc1OC)C2,-7,x,5,-7,x
COc1ccc(-c2nnn(CC(=O)NCc3ccc4c(c3)OCO4)n2)cc1OC,11,0,6,-4,x
